The text below walks through data of BindingDB's records for doi:10.1021/acs.jmedchem.9b01313 (Anhui Medical University, 2019).

pIC50: −log10 of the molar value.

Sequence of Hypoxia-inducible factor 1-alpha (Q16665 whole entry): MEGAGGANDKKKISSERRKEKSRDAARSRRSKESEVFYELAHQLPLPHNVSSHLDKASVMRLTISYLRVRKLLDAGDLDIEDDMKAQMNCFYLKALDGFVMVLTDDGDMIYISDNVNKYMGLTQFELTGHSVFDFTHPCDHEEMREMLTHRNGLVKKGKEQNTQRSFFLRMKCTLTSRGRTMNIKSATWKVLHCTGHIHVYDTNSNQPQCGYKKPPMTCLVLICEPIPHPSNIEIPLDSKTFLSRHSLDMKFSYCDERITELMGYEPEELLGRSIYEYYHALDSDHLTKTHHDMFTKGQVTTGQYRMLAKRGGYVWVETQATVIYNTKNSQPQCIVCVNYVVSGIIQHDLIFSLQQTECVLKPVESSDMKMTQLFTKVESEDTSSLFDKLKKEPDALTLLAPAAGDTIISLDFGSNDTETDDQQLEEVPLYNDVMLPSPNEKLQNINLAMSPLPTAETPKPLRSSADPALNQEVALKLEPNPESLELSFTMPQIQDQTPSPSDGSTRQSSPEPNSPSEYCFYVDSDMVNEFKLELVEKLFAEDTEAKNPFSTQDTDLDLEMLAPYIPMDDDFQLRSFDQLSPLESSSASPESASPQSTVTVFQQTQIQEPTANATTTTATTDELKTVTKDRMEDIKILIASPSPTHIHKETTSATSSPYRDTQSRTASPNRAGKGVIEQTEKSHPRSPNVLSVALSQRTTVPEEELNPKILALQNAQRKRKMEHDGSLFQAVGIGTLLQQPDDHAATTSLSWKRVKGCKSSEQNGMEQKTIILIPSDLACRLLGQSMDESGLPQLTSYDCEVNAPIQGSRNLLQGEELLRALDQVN

For the test, the target named is Hypoxia-inducible factor 1-alpha (Homo sapiens, UniProt Q16665). The experiment in a line: Inhibition of HIF1alpha transcriptional activity in hypoxia-induced human HCCLM3 cells co-transfected with luciferase reporter plasmid containing five copies of HREs and pRL-SV40 plasmid encoding Renilla luciferase incubated with compound under normoxia for 1 hr followed by hypoxia induction and measured after 24 hrs by HRE-dependent dual luciferase reporter gene assay. In outline:
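LM3 cells co-transfected with firefly luciferase reporter carrying five HRE copies plus pRL-SV40 Renilla plasmid; after transfection treated and kept under hypoxia; firefly luminescence normalized to Renilla. Single-point inhibition rate at 10 μM; IC50 for selected compounds.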
In general terms: A reporter such as luciferase makes a cellular process visible.
One may read the pIC50 as −log10 of the IC50, conventionally taken in molar units. As for `O=C(NCCc1ccccc1F)c1ccc(-c2cccs2)cn1`, the pIC50 was 5.61.

In the case of `O=C(NCCc1ccccc1F)c1ccc(-c2ccoc2)cn1`, the negative-log IC50 (pIC50) was 5.37.

On to `N#Cc1ccccc1-c1ccc(C(=O)NCCc2ccccc2F)nc1`, for which the negative-log IC50 (pIC50) is 5.07.

As to `O=C(NCCc1ccncc1)c1nnc(-c2ccccc2)o1`, the negative-log IC50 (pIC50) is 5.14.

In the case of `O=C(NCCc1ccccc1)c1ccc(-c2ccccc2)cn1`, the pIC50 is 5.34.

Take `O=C(NCCc1ccccc1F)c1ccc(-c2ccccc2F)cn1`: the negative logarithm of the IC50 (pIC50) was 5.67.

As to `O=C(NCCc1ccccc1Cl)c1ccc(-c2ccccc2)cn1`, the pIC50 is 5.01.

For the compound `O=C(NCCc1ccccc1Cl)c1ccc(-c2ccccc2)cc1`, the negative logarithm of the IC50 (pIC50) is 5.54.

On to `O=C(NCCc1cccc(Cl)c1)c1ccc(-c2ccccc2)cn1`, for which the pIC50 was 5.01.

Turning to `O=C(NCCc1ccncc1)c1ccc(-c2ccccc2)cn1`, the negative logarithm of the IC50 (pIC50) is 4.86.

As to `Cc1nc(C(=O)NCCc2ccccc2)cs1`, the pIC50 is 4.25.

For the compound `O=C(NCCc1ccccc1F)c1ccc(-c2ccsc2)cn1`, the pIC50 is 5.85.

On to `COC(=O)c1ccc(O)c(NC(=O)COc2ccc(C34CC5CC(CC(C5)C3)C4)cc2)c1`, for which the negative logarithm of the IC50 (pIC50) is 5.51.

As for `O=C(NCCc1ccncc1)c1nccc(-c2ccccc2)n1`, the pIC50 is 5.00.

Regarding `O=C(NCCc1ccccc1F)c1ccc(-c2ccccc2)cn1`, the pIC50 is 6.03.

`Nc1ccc(CCNC(=O)c2ccc(-c3ccccc3)cn2)cc1`: the pIC50 was 4.94.

In the case of `COc1ccccc1-c1ccc(C(=O)NCCc2ccccc2F)nc1`, the pIC50 was 6.49.
